The values below come from ChEMBL document CHEMBL3044755, “5-Methyl-1,2,3-thiadiazoles synthesized via ugi reaction and their fungicidal and antiviral activities” (J Agric Food Chem, 2010).

By inhibition is commonly meant how much of the control response was suppressed. The low end stands for a response near the control, the high end for a response far below the control.

What all share (type): functional
For one test, the system named is Alternaria solani. Description: Fungicidal activity against Alternaria solani at 50 ug/ml by growth inhibition method. To be noted: read-out: GI. An outline of the steps:
(§1)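 Mycelial growth inhibition on potato dextrose agar. The panel covered Alternaria solani, Botrytis cinerea, Cercospora arachidicola, C. beticola, Colletotrichum lagenarium, Fusarium oxysporum, Gibberella zeae, Puccinia triticina, Phytophthora infestans, Physalospora piricola, Pellicularia sasakii and Rhizoctonia solani.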

The next test has as its system Cercospora beticola. Briefly: Fungicidal activity against Cercospora beticola at 50 ug/ml by growth inhibition method. To be noted: read-out: GI. In a few lines: as §1
Test [1] deals with Tobacco mosaic virus. Description: In vitro antiviral activity against Tobacco mosaic virus (TMV) infected tobacco leaves at 200 ug/ml.
Another test deals with Mycosphaerella arachidis. Description: Fungicidal activity against Mycosphaerella arachidis at 50 ug/ml by growth inhibition method. The conditions noted are these: read-out: GI. An outline of the steps: as §1
A further test deals with Fusarium oxysporum. Briefly: Fungicidal activity against Fusarium oxysporum at 50 ug/ml by growth inhibition method. The conditions noted are these: read-out: GI. An outline of the steps:
as §1

Test [2] concerns Botryosphaeria berengeriana. Briefly: Fungicidal activity against Botryosphaeria berengeriana at 50 ug/ml by growth inhibition method. To be noted: read-out: GI. In a few lines: as §1
A further test concerns Colletotrichum lagenaria. Description: Fungicidal activity against Colletotrichum lagenaria at 50 ug/ml by growth inhibition method. To be noted: read-out: GI. An outline of the steps: as §1
The subject of the next test is Botrytis cinerea. Description: Fungicidal activity against Botryotinia fuckeliana at 50 ug/ml by growth inhibition method. The conditions noted are these: read-out: GI. An outline of the steps: as §1
For another test, the system named is Thanatephorus cucumeris. Description: Fungicidal activity against Thanatephorus cucumeris at 50 ug/ml by growth inhibition method. To be noted: read-out: GI. In a few lines:
as §1

The test system of test [3] is Tobacco mosaic virus. Briefly: In vitro antiviral activity against Tobacco mosaic virus (TMV) infected tobacco leaves at 500 ug/ml.
The next test has as its system Fusarium graminearum. Briefly: Fungicidal activity against Fusarium graminearum at 50 ug/ml by growth inhibition method. To be noted: read-out: GI. An outline of the steps:
as §1

The next test relates to Phytophthora infestans. Description: Fungicidal activity against Phytophthora infestans at 50 ug/ml by growth inhibition method. To be noted: read-out: GI. In a few lines: as §1

For `Cc1ccc(N(C(=O)c2nnsc2C)C(C(=O)NC(C)C)c2ccccc2C(F)(F)F)cc1Cl` (stereo unspecified), the inhibition of growth at 50 µg/mL turned out to be 36% with Alternaria solani; 23% with Cercospora beticola; 18% in the test on Mycosphaerella arachidis; 10% with Fusarium oxysporum; 43% in test [2]; 17% in the test on Colletotrichum lagenaria. Also, the inhibition of growth at 50 µg/mL in the test on Botrytis cinerea came to 70%; in the test with Thanatephorus cucumeris, 57%; in the test with Fusarium graminearum it was 24%; in the test with Phytophthora infestans it was 13%. In the test with Tobacco mosaic virus [1], this molecule displayed an inhibition at 200 µg/mL of 29%. For the same molecule, at 500 µg/mL the inhibition in the test with Tobacco mosaic virus [3] was 16%.
Regarding `Cc1ccc(N(C(=O)c2nnsc2C)C(C(=O)NC(C)C)c2ccc([N+](=O)[O-])cc2)cc1Cl` (stereo unspecified), the inhibition of growth at 50 µg/mL in the test on Alternaria solani worked out at 39%; in the test on Cercospora beticola, 9%; with Mycosphaerella arachidis, 17%; with Fusarium oxysporum, 23%; in [2], 33%; in the test on Colletotrichum lagenaria, 4%. Besides, the inhibition of growth at 50 µg/mL in the test with Botrytis cinerea amounted to 79%; in the test with Thanatephorus cucumeris, 60%; in the test with Fusarium graminearum it was 4%; with Phytophthora infestans, 21%. In the test with Tobacco mosaic virus [1], this molecule gave an inhibition at 200 µg/mL of 14%. Further, 500 µg/mL produced 19% inhibition with Tobacco mosaic virus [3].
Turning to `Cc1ccc(N(C(=O)c2nnsc2C)C(C(=O)NC(C)C)c2ccc(Cl)cc2)cc1Cl` (stereo unspecified), the inhibition of growth at 50 µg/mL with Alternaria solani turned out to be 37%; in the test with Cercospora beticola, 9%; in the test on Mycosphaerella arachidis it was 21%; with Fusarium oxysporum, 26%; in test [2], 47%; with Colletotrichum lagenaria it was 7%. Moreover, the inhibition of growth at 50 µg/mL was determined as 76% in the test on Botrytis cinerea, 60% in the test on Thanatephorus cucumeris, 4% with Fusarium graminearum and 19% in the test on Phytophthora infestans. In the test with Tobacco mosaic virus [1], this molecule showed an inhibition at 200 µg/mL of 25%. Besides, testing at 500 µg/mL with Tobacco mosaic virus [3] gave an inhibition of 32%.
As to `Cc1ccc(N(C(=O)c2nnsc2C)C(C(=O)NC(C)C)c2cccc(Cl)c2)cc1Cl` (stereo unspecified), the inhibition of growth at 50 µg/mL in the test on Alternaria solani amounted to 37%; with Cercospora beticola, 9%; with Mycosphaerella arachidis, 8%; in the test with Fusarium oxysporum, 26%; in [2], 40%; in the test on Colletotrichum lagenaria, 14%. The inhibition of growth at 50 µg/mL was determined as 76% in the test with Botrytis cinerea, 62% in the test with Thanatephorus cucumeris, 4% with Fusarium graminearum and 14% in the test with Phytophthora infestans. In the test on Tobacco mosaic virus [1], the inhibition at 200 µg/mL was determined as 6%. At 500 µg/mL the inhibition in the test with Tobacco mosaic virus [3] was 9%.
Take `Cc1ccc(N(C(=O)c2nnsc2C)C(C(=O)NC(C)C)c2ccccc2Cl)cc1Cl` (stereo unspecified): the inhibition of growth at 50 µg/mL in the test with Alternaria solani amounted to 49%; in the test on Cercospora beticola, 25%; in the test on Mycosphaerella arachidis, 21%; with Fusarium oxysporum it was 23%; in test [2], 27%; in the test with Colletotrichum lagenaria, 13%. Also, the inhibition of growth at 50 µg/mL is 76% in the test on Botrytis cinerea, 72% in the test on Thanatephorus cucumeris, 23% in the test with Fusarium graminearum and 23% with Phytophthora infestans. Besides, in the test on Tobacco mosaic virus [1], 200 µg/mL produced 3% inhibition. For the same molecule, the inhibition at 500 µg/mL in the test with Tobacco mosaic virus [3] stood at 8%.
As to `Cc1ccc(N(C(=O)c2nnsc2C)C(C(=O)NC(C)C)c2ccc(F)cc2)cc1Cl` (stereo unspecified), the inhibition of growth at 50 µg/mL with Alternaria solani stood at 42%; in the test on Cercospora beticola, 25%; with Mycosphaerella arachidis, 13%; in the test with Fusarium oxysporum it was 14%; in [2] it was 36%; with Colletotrichum lagenaria it was 17%. The inhibition of growth at 50 µg/mL worked out at 70% with Botrytis cinerea, 63% with Thanatephorus cucumeris, 27% in the test with Fusarium graminearum and 5% in the test on Phytophthora infestans. This molecule showed an inhibition at 200 µg/mL with Tobacco mosaic virus [1] of 14%. Also, 500 µg/mL produced 19% inhibition with Tobacco mosaic virus [3].
Turning to `Cc1ccc(N(C(=O)c2nnsc2C)C(C(=O)NC(C)C)c2ccc(C(F)(F)F)cc2)cc1Cl` (stereo unspecified), the inhibition of growth at 50 µg/mL with Alternaria solani is 35%; in the test with Cercospora beticola, 17%; in the test with Mycosphaerella arachidis, 25%; in the test with Fusarium oxysporum it was 12%; in test [2], 11%; in the test on Colletotrichum lagenaria, 7%. For the same molecule, the inhibition of growth at 50 µg/mL in the test on Botrytis cinerea worked out at 70%; in the test with Thanatephorus cucumeris it was 56%; with Fusarium graminearum, 67%; in the test on Phytophthora infestans, 0%. Testing at 200 µg/mL with Tobacco mosaic virus [1] gave an inhibition of 32%. 500 µg/mL produced 34% inhibition with Tobacco mosaic virus [3].
For the molecule `Cc1ccc(N(C(=O)c2nnsc2C)C(C(=O)NC(C)C)c2cccc(C(F)(F)F)c2)cc1Cl` (stereo unspecified), the inhibition of growth at 50 µg/mL in the test on Alternaria solani came out at 37%; with Cercospora beticola, 25%; with Mycosphaerella arachidis, 13%; in the test with Fusarium oxysporum, 14%; in test [2], 44%; in the test with Colletotrichum lagenaria, 17%. Moreover, the inhibition of growth at 50 µg/mL with Botrytis cinerea was found to be 76%; in the test with Thanatephorus cucumeris, 26%; with Fusarium graminearum, 50%; with Phytophthora infestans, 0%. In addition, the inhibition at 200 µg/mL in the test on Tobacco mosaic virus [1] came to 17%. The inhibition at 500 µg/mL in the test with Tobacco mosaic virus [3] is 41%.
